An excerpt weighted towards active compounds, which were near 4% of everything screened.
CHO parental Ca – counter-screen: ATP calcium response change in parental CHO cells. 330,000 tested, 0.63% active. AID 463079. parental CHO-K1, ATP-induced calcium, Fluo-8 fluorescence. inhibition, % at 5.6 µM;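 active = inhibition above that plate's mean sample inhibition plus 3 SD, cut at about 26% in these data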;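 note: 0% = ATP-challenged DMSO wells and 100% = DMSO wells without ATP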
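Test system: parental CHO cells; detection: calcium-sensitive Fluo-8 fluorescence; evaluation: percent inhibition of calcium signal; also added: ATP as calcium-mobilizing challenge; repeats: one well per compound; control set: ATP-challenged DMSO wells low, unchallenged DMSO wells high; compound: single nominal dose of 5.6 µM per compound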
TAAR1 antag – human TAAR1 antagonism | Q96RJ0 | CHO RD-HGA16 TAAR1, Fluo-8 calcium fluorescence, antagonist | inhibition, % at 3 µM | 360,000 tested, 1.5% active | AID 624466;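 active = inhibition above a per-plate cutoff, the mean inhibition of test compounds on that plate plus 3 SD, cut at about 49% in these data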;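 note: 0% = DMSO plus EC80 beta-PEA response and 100% = DMSO alone without agonist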
Target sequence (Q96RJ0 whole entry, looked up): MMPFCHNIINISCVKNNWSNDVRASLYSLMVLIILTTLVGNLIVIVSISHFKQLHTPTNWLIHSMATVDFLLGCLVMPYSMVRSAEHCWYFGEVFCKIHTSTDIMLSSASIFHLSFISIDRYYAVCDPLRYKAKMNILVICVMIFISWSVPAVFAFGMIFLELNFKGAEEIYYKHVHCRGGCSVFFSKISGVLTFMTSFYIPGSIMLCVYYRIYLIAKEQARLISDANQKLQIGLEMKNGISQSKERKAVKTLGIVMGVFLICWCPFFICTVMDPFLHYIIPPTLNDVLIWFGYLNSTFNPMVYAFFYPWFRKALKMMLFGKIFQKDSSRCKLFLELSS
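System: RD-HGA16 CHO cells with stable hTAAR1 and Gα16 | Probe or stimulus: EC80 β-phenethylamine stimulus | Dosing: 3 µM, single point | Times: Dye loading 75 min at 37 °C, then 30 min room temperature | Measured by: Fluo-8 calcium-sensitive fluorescence | Read-out basis: % inhibition of agonist calcium response | Replicates: n of 1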
OX1R antag-1 – human HCRTR1 antagonism; O43613; CHO/OX1R cells, Fluo-8 calcium fluorescence, orexin A; inhibition, % at 5 µM; 330,000 tested, 0.43% active;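 active = inhibition above its plate's threshold, mean inhibition of all tested compounds on the plate plus 3 SD, cut at about 37% in these data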;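 note: 0% = orexin A challenge wells and 100% = SB-334867-A antagonist wells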
NTR1 ag – activates human neurotensin receptor 1; P30989; NTR1-U2OS beta-arrestin-GFP spot imaging, agonist mode; activation, % at 20 µM; 330,000 tested, 0.17% active; AID 493036;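 active = activation at or above 40% of the spot to cytoplasm intensity ratio, with at least 20 cells analyzed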;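 note: 0% = DMSO without peptide and 100% = 100 nM NTR1 peptide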
OX1R antag-2 – blocks the human orexin 1 receptor; O43613; OX1R-expressing cells, FRET antagonist read-out; inhibition, % at 6.6 µM; 330,000 tested, 1.8% active; AID 485270; in the data active = inhibition mostly above about 38%, no sharp cut-off; inactive = mostly below about 40%;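 note: 0% = agonist challenge alone and 100% = reference antagonist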
TAAR1 agonist – human TAAR1 agonism | Q96RJ0 | CHO RD-HGA16 TAAR1, Fluo-8 calcium fluorescence; vehicle wells 0%, saturating PEA agonist 100% | activation, % at 3 µM | AID 624467 | 360,000 tested, 0.99% active;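 active = activation above the mean activation of all test compounds in the run plus 3 SD, cut at about 38% in these data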
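Signal – calcium-sensitive Fluo-8 signal, excitation 470-495, emission 515-575 nm · System – RD-HGA16 (CHO) cells co-expressing Gα16 and hTAAR1 · Incubation – 17-24 h seeding, 75 min 37 °C dye, 30 min RT · Compound dosing – 3 µM single concentration · Repeats – no replicates (n 1)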
An asterisk follows results filed as active.

COc1ccc(S(=O)(=O)N2CCCC2CNC(=O)C(=O)NCc2ccccc2)cc1 (stereo not drawn) was read as CHO parental Ca -3, TAAR1 antag -4, OX1R antag-1 -26, NTR1 ag 1, OX1R antag-2 11 and TAAR1 agonist 1.
`C[C@H]1NS(=O)(=O)c2cccc(Cl)c2O[C@@H]1c1ccccc1` gave TAAR1 antag 15 and TAAR1 agonist 1.
Screening COC(=O)[C@]12C[C@H](CC(=O)N3CCCCC3)C(=O)N(Cc3ccccc3)C1=C[C@H](C(C)C)O[C@@H]2C1CC1 returned TAAR1 antag -37 and TAAR1 agonist -2.
`CCc1ccc2[nH]c(=O)c(CN(Cc3ccco3)S(=O)(=O)c3ccc4c(c3)OCCO4)cc2c1` gave CHO parental Ca -9, TAAR1 antag 13, OX1R antag-1 -26, NTR1 ag 2, OX1R antag-2 4 and TAAR1 agonist 6.
Screening O=C(NCCN1CCCCCC1)C1CCCN1S(=O)(=O)c1cccc2nsnc12 (stereo not drawn) returned CHO parental Ca -6, TAAR1 antag -21, OX1R antag-1 -17, NTR1 ag 2, OX1R antag-2 61 and TAAR1 agonist 0.
Screening COc1ccc(C2CC(c3ccccc3)=NN2c2ccc(S(N)(=O)=O)cc2)cc1 (stereo not drawn) returned CHO parental Ca -6, TAAR1 antag 15, OX1R antag-1 -7, NTR1 ag 23, OX1R antag-2 9 and TAAR1 agonist 2.
`COc1cc(OC)c2c(-c3ccccc3)cc(=O)oc2c1C(CCN1CCCC(C)C1)c1ccc(N(C)C)cc1` (stereo not drawn) gave CHO parental Ca -8, TAAR1 antag -1, OX1R antag-1 -4, NTR1 ag 35, OX1R antag-2 32 and TAAR1 agonist 27.
Cc1cc(C)cc(Cn2c3ccc(NC(=O)NCCc4cccs4)cc3c(=O)n2C)c1 was read as TAAR1 antag 59* and TAAR1 agonist 42*.
For Cc1cc(C)nc(SCC(=O)Nc2ccnc3ccccc23)n1 the results were CHO parental Ca 36*, TAAR1 antag 11, OX1R antag-1 35, NTR1 ag -2, OX1R antag-2 44 and TAAR1 agonist 5.
Screening COC(=O)[C@]12C[C@H](CC(=O)NCc3cccc4ccccc34)C(=O)N(CCC3=CCCCC3)C1=C[C@H](C(C)(C)C)O[C@@H]2C returned TAAR1 antag -8 and TAAR1 agonist 0.
`COc1ccc(N(CC(=O)Nc2ccc(S(=O)(=O)N3CCOCC3)cc2)S(=O)(=O)c2ccc(F)cc2)cc1` gave CHO parental Ca -9, TAAR1 antag 51*, OX1R antag-1 -8, NTR1 ag 2, OX1R antag-2 0 and TAAR1 agonist 20.
`COc1ccc(C(=O)Nc2ccc(Cn3ccnc3)cc2)cc1OC` gave CHO parental Ca -1, TAAR1 antag 1, OX1R antag-1 0, NTR1 ag 0, OX1R antag-2 12 and TAAR1 agonist 1.
CN(Cc1ccccc1)C(=O)c1ncn(C)c1C(=O)N(C)Cc1ccccc1 was read as CHO parental Ca -13, TAAR1 antag 8, OX1R antag-1 -22, NTR1 ag -1, OX1R antag-2 1 and TAAR1 agonist 3.
`Clc1cccc(Cl)c1/C=N\Nc1nccs1` gave CHO parental Ca -6, TAAR1 antag -5, OX1R antag-1 -26, NTR1 ag 1, OX1R antag-2 21 and TAAR1 agonist 5.
Screening O=C(Nc1ccc(-c2nc3ccccc3o2)cc1)c1cc(-n2cnnc2)ccc1Cl returned CHO parental Ca 8, TAAR1 antag 32, OX1R antag-1 5, NTR1 ag 8, OX1R antag-2 15 and TAAR1 agonist 10.
`O=C(/C=C/Nc1ccccc1)c1ccc(Oc2ncccn2)cc1` gave CHO parental Ca -11, TAAR1 antag -29, OX1R antag-1 -24, NTR1 ag 1, OX1R antag-2 4 and TAAR1 agonist 43*.
CCCn1c(CN2CCN(c3cccc(Cl)c3)CC2)nc2c1c(=O)n(C)c(=O)n2C was read as CHO parental Ca 33*, TAAR1 antag 2, OX1R antag-1 -25, NTR1 ag 10, OX1R antag-2 21 and TAAR1 agonist 2.
For COc1ccc(S(=O)(=O)N(C)C[C@H]2Oc3c(NC(=O)Nc4ccccc4)cccc3C(=O)N([C@H](C)CO)C[C@@H]2C)cc1 the results were TAAR1 antag 57* and TAAR1 agonist 12.
`COc1ccccc1N1C(=O)c2cccc3c(C(=O)O)ccc(c23)C1=O` gave CHO parental Ca -2, TAAR1 antag 13, OX1R antag-1 0, NTR1 ag -1, OX1R antag-2 38* and TAAR1 agonist 0.
For Cc1cccc(/C=C/c2onc(C)c2[N+](=O)[O-])n1 the results were CHO parental Ca -11, TAAR1 antag -5, OX1R antag-1 -12, NTR1 ag 19, OX1R antag-2 65* and TAAR1 agonist -1.
Screening CC(=O)c1cccc(S(=O)(=O)Nc2ccccc2N2CCOCC2)c1 returned CHO parental Ca -2, TAAR1 antag -3, OX1R antag-1 -2, NTR1 ag 0, OX1R antag-2 6 and TAAR1 agonist 3.
For O=C(Cn1nnc2ccccc2c1=O)NCCc1ccccc1 the results were CHO parental Ca -6, TAAR1 antag 20, OX1R antag-1 -8, NTR1 ag 0, OX1R antag-2 10 and TAAR1 agonist 9.
`COc1ccc(CN(C)C(=O)c2cccc(S(=O)(=O)NCc3ccccc3)c2)cc1F` gave TAAR1 antag -7 and TAAR1 agonist 2.
Screening O=C(CNC(=O)c1ccc(Br)o1)NCc1ccccc1 returned CHO parental Ca 0, TAAR1 antag -13, OX1R antag-1 -10, NTR1 ag 0, OX1R antag-2 18 and TAAR1 agonist 1.
COc1ccc(CNc2ccc([N+](=O)[O-])cc2C)cc1 was read as CHO parental Ca 38*, TAAR1 antag 29, OX1R antag-1 10, NTR1 ag 6, OX1R antag-2 5 and TAAR1 agonist -2.
CN(C(=O)[C@@H](Cc1ccccc1)NC(=O)[C@H]1O[C@@H](n2cnc3c(=O)[nH]c(N)nc32)[C@H](O)[C@@H]1O)C1CCCCC1 was read as TAAR1 antag -8 and TAAR1 agonist 1.
Cc1nc(Nc2ccc(C(=O)O)cc2)nc(Nc2ccc(C(=O)O)cc2)c1[N+](=O)[O-] was read as CHO parental Ca 1, TAAR1 antag 3, OX1R antag-1 -2, NTR1 ag 1, OX1R antag-2 42* and TAAR1 agonist 10.
Screening Cc1ccc(Cn2c(=N)c(C(=O)NCCN3CCOCC3)cc3c(=O)n4ccccc4nc32)cc1 returned CHO parental Ca -16, TAAR1 antag -15, OX1R antag-1 -4, NTR1 ag 5, OX1R antag-2 54* and TAAR1 agonist 1.
COc1ccccc1OCCNC(=O)C(CCSC)NS(=O)(=O)c1ccccc1F (stereo not drawn) was read as CHO parental Ca -10, TAAR1 antag -19, OX1R antag-1 -15, NTR1 ag -2, OX1R antag-2 13 and TAAR1 agonist 1.
For C[C@@H]1CCCCO[C@@H](CN(C)C(=O)CCC(F)(F)F)[C@@H](C)CN([C@H](C)CO)C(=O)c2cc(NS(=O)(=O)c3cccs3)ccc2O1 the results were TAAR1 antag 3 and TAAR1 agonist 2.
For O=C(Nc1cc(Cl)ccc1-n1cncn1)c1ccc([N+](=O)[O-])o1 the results were CHO parental Ca -9, TAAR1 antag -20, OX1R antag-1 -24, NTR1 ag 1, OX1R antag-2 48* and TAAR1 agonist 3.
